Reference: ChEMBL document CHEMBL1155457, “Discovery of the dual orexin receptor antagonist [(7R)-4-(5-chloro-1,3-benzoxazol-2-yl)-7-methyl-1,4-diazepan-1-yl][5-methyl-2-(2H-1,2,3-triazol-2-yl)phenyl]methanone (MK-4305) for the treatment of insomnia” (J Med Chem, 2010)
Calls of active or inactive are those of the source. The calls are words filed in the database; no cut-off is given here.

Columns and labels:
[1] = Oral bioavailability in rat at 10 mg/kg; assay type: ADME, organism-based; details: in vivo
[2] = Fraction unbound in rat plasma; assay type: ADME, cell-free
[3] = Drug level in Sprague-Dawley rat CSF at 10 mg/kg/day, po after 1 hr; assay type: ADME, organism-based, Cerebrospinal fluid; set-up: route oral; details: read-out: Drug uptake
[4] = tested on: Rattus norvegicus; test: Antiinsomnic activity in Sprague-Dawley rat assessed as increase in rapid-eye movement at 10 mg/kg/day, po measured with 3 to 4 hrs post last dose; assay type: functional, organism-based
Method in brief: (§1)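 Rats carried telemetry implants recording ECoG/EMG (sampled at 500 Hz) and had recovered at least 2 weeks after surgery. They were on a 12:12 light cycle with lights off at 04:00. After 2 days of vehicle habituation, four rats were dosed by oral gavage in 20% aqueous TPGS at 09:00, 5 h into the active phase. The design was a one-week crossover against vehicle. Recording ran 23 h; stages were auto-scored in 30-min bins, averaged over 7 days and compared by mixed-model ANOVA at each time point.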

[5] = Lipophilicity, log P of the compound; assay type: physicochemical; details: octanol/water
[6] = tested on: Rattus norvegicus; test: Antiinsomnic activity in Sprague-Dawley rat assessed as increase in delta sleep duration at 10 mg/kg/day, po measured with 3 to 4 hrs post last dose; assay type: functional, organism-based; method in brief: as §1
[7] = Drug level in Sprague-Dawley rat plasma at 10 mg/kg/day, po after 1 hr; assay type: ADME, organism-based; set-up: route oral; details: read-out: Drug uptake
[8] = Clearance in rat at 10 mg/kg, iv; assay type: ADME, organism-based; set-up: dose 10 mg/kg, route intravenous; details: in vivo
[9] = Oral bioavailability in dog at 3 mg/kg; assay type: ADME, organism-based, Canis lupus familiaris; details: in vivo
[10] = tested on: Rattus norvegicus; test: Antiinsomnic activity in Sprague-Dawley rat assessed as decrease in active wake duration at 10 mg/kg/day, po […]; assay type: functional, organism-based; method in brief: as §1
[11] = Clearance in dog at 0.5 mg/kg, iv; assay type: ADME, organism-based, Canis lupus familiaris; set-up: dose 0.5 mg/kg, route intravenous; details: in vivo
Method in brief: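 Dogs received an IV dose with DMSO as vehicle (n = 3). Clearance was derived from plasma pharmacokinetics.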

[12] = tested on: Rattus norvegicus; test: Antiinsomnic activity in Sprague-Dawley rat assessed as decrease in light sleep duration at 10 mg/kg/day, po measured with 3 to 4 hrs post last dose; assay type: functional, organism-based; method in brief: as §1
[13] = target: T1, Orexin/Hypocretin receptor type 1 (Homo sapiens, UniProt O43613); test: Displacement of [3H]N-cyclobutyl-5-methyl-N-(2-(1-methyl-1H-benzo[d]imidazol-2-ylthio)ethyl)-2-(2H-1,2,3-triazol-2-yl)benzamide from human OX1R expressed in CHO cells after 20 hrs by scintillation counting; assay type: cell-based
T1 sequence (O43613 whole entry): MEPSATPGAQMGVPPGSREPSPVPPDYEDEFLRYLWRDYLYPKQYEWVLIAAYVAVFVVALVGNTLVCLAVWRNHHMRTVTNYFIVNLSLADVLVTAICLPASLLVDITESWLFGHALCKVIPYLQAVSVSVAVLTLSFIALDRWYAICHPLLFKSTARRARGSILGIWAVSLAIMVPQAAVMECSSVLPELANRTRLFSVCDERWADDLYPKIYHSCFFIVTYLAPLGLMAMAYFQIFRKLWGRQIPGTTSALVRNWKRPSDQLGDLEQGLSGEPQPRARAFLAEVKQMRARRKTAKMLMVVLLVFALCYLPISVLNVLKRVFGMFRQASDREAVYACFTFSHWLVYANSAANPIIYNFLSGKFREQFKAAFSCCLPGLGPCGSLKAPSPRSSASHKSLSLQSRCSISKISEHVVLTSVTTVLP

[14] = target: T1, Orexin/Hypocretin receptor type 1; test: Displacement of [3H](S)-N-(biphenyl-2-yl)-1-(2-(1-methyl-1H-benzo[d]imidazol-2-ylthio)acetyl)pyrrolidine-2-carboxamide from human OX1R expressed in CHO cells after 3 hrs by scintillation counting; assay type: cell-based
[15] = target: T1, Orexin/Hypocretin receptor type 1; test: Antagonist activity at human OX1R expressed in CHO cells assessed as inhibition of orexin-A-induced intracellular calcium mobilization after 5 mins by FLIPR assay; assay type: functional, cell-based
[16] = target: T2, Orexin receptor type 2 (Homo sapiens, UniProt O43614); test: Displacement of [3H](S)-N-(2-(1H-pyrrol-1-yl)phenyl)-1-(2-(1-methyl-1H-benzo[d]imidazol-2-ylthio)acetyl)pyrrolidine-2-carboxamide from human OX2R expressed in CHO cells after 3 hrs by scintillation counting; assay type: cell-based
T2 sequence (O43614 whole entry): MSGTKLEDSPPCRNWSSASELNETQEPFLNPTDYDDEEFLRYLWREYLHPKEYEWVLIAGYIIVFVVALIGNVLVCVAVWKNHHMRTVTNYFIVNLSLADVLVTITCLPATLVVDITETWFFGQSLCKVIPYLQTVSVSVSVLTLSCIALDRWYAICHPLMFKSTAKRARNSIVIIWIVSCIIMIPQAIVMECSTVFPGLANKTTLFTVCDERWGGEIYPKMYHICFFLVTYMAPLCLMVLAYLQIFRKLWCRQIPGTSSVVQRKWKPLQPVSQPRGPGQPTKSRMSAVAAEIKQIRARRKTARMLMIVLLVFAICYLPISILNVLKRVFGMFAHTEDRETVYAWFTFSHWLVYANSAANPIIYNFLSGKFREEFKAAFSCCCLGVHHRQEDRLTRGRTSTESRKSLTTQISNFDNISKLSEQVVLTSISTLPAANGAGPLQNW

[17] = target: T2, Orexin receptor type 2; test: Antagonist activity at human OX2R expressed in CHO cells assessed as inhibition of orexin-A-induced intracellular calcium mobilization after 5 mins by FLIPR assay; assay type: functional, cell-based
[18] = tested on: Liver microsomes; test: Idiosyncratic toxicity in human liver microsomes assessed GSH-derived reactive electrophilic adduct formation at 10 uM after 60 mins by UPLC/HRMS analysis relative to labetalol; set-up: species or system Microsome; details: 1 h
Method in brief: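 Pooled human liver microsomes (1 mg/mL protein) were incubated 60 min at 37 °C in 100 mM potassium phosphate pH 7.4. The mix held 10 μM compound, 1 mM MgCl2, 1 mM EDTA, 5 mM GSH and 1 mM NADPH. After quenching, GSH adducts were detected by UPLC/HRMS. Summed adduct peak areas were divided by the labetalol internal-standard area.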

[19] = Terminal half life in rat at 2 mg/kg, iv; assay type: ADME, organism-based; set-up: dose 2 mg/kg, route intravenous; details: in vivo, read-out: beta t1/2 (converted)
Method in brief: (§2)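 IV PK in DMSO vehicle: rat at 2 mg/kg, dog at 0.5 mg/kg. Clearance, Vd_ss and terminal half-life were derived from plasma levels.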

[20] = Cmax in dog at 3 mg/kg, po; assay type: ADME, organism-based, Canis lupus familiaris; set-up: dose 3 mg/kg, route oral; details: in vivo
[21] = Cmax in rat at 100 mg/kg, po; assay type: ADME, organism-based; set-up: dose 100 mg/kg, route oral; details: in vivo
Method in brief: (§3)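 Rats dosed orally by gavage as the HCl salt in 20% TPGS. Plasma drug levels were followed to give AUC, Cmax and oral bioavailability.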

[22] = Oral bioavailability in rat at 100 mg/kg; assay type: ADME, organism-based; details: in vivo; method in brief: as §3
[23] = AUC in rat at 100 mg/kg, po; assay type: ADME, organism-based; set-up: dose 100 mg/kg, route oral; details: plasma; method in brief: as §3
[24] = Volume of distribution at steady state in dog at 0.5 mg/kg, iv; assay type: ADME, organism-based, Canis lupus familiaris; set-up: dose 0.5 mg/kg, route intravenous; details: in vivo, read-out: Vdss; method in brief: as §2
[25] = Volume of distribution at steady state in rat at 2 mg/kg, iv; assay type: ADME, organism-based; set-up: dose 2 mg/kg, route intravenous; details: in vivo, read-out: Vdss; method in brief: as §2
[26] = Terminal half life in dog at 0.5 mg/kg, iv; assay type: ADME, organism-based, Canis lupus familiaris; set-up: dose 0.5 mg/kg, route intravenous; details: in vivo, read-out: beta t1/2 (converted); method in brief: as §2
[27] = AUC in dog at 3 mg/kg, po; assay type: ADME, organism-based, Canis lupus familiaris; set-up: dose 3 mg/kg, route oral; details: plasma

Row | Structure (SMILES) | bioavailability [9] [%] | clearance [11] [mL/min/kg] | Ki [13] [nM] | Ki [14] [nM] | IC50 [15] [nM] | Ki [16] [nM] | IC50 [17] [nM] | Ratio [18] | other results
1 | Cc1ccc(-n2nccn2)c(C(=O)N2CCN(c3ncc4cc(F)ccc4n3)CC[C@H]2C)c1 | 37 | 5.2 |  |  |  |  |  |  | bioavailability [1]: 47%; fraction unbound [2]: 0.03; concentration at 1 h [3]: 1000 nM; Activity [4]: Active; logP [5]: 3; Activity [6]: Active; concentration at 1 h [7]: 20 nM; clearance [8]: 33 mL/min/kg; Activity [10]: Active; Activity [12]: Active
2 | Cc1ccc(-n2nccn2)c(C(=O)N2CCN(c3ncc4ccccc4n3)CC[C@H]2C)c1 | < 5 | 6 | 0.39 | 0.39 | 30 | 0.36 | 30 |  | 
3 | C[C@H]1CCN(c2ncc3ccccc3n2)CCN1C(=O)c1ccccc1-n1nccn1 |  |  | 54 | 54 |  | 8.5 |  |  | 
4 | C[C@@H]1CCN(c2ncc3c(n2)CCCC3)CCN1C(=O)c1ccccc1-n1nccn1 |  | 9.2 | 0.78 | 0.78 | 24 | 0.28 | 28 | 0.7 | 
5 | Cc1ccc(-n2nccn2)c(C(=O)N2CCN(c3nc4ccccc4o3)CC[C@H]2C)c1 |  | 2.4 | 4.1 | 4.1 | 24 | 3.2 | 57 |  | 
6 | Cc1ccc(-n2nccn2)c(C(=O)N2CCCN(c3ncc4ccccc4n3)CC2)c1 |  | 11.6 |  |  |  | 0.59 |  | 5 | half-life [19]: 21 min; Cmax [20]: 1440 nM; Activity [4]: Active; Cmax [21]: 650 nM; Activity [6]: Active; bioavailability [22]: 2%; AUC [23]: 1.5 µM·h; Vd [24]: 0.86 L/kg; Vd [25]: 1.08 L/kg; half-life [26]: 76.8 min; AUC [27]: 1.81 µM·h; Activity [10]: Active; Activity [12]: Active
7 | C[C@@H]1CCN(c2cnc3cc(F)c(F)cc3n2)CCN1C(=O)c1ccccc1-n1nccn1 | 15 | 4.9 | 1.8 | 1.8 | 28 | 0.25 | 32 | 3.7 | 
8 | C[C@@H]1CCN(c2ncc3ccccc3n2)CCN1C(=O)c1ccccc1-n1nccn1 |  | 6.4 | 6.2 | 6.2 | 26 | 0.47 | 18 |  | 
